Source: PubChem BioAssay
Ecoli tolC – E. coli tolC mutant growth inhibition | AID 573 | growth inhibition, % at 10 µM (by protocol) | E. coli BW25113 tolC mutant growth, OD615 | 65,000 compounds, 2.2% hits;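 active = growth inhibition at or above a cutoff equal to the mean over every tested compound plus 3 SD, cut at about 60% in these data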;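 note: growth measured after 20 h incubation at 37 °C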
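Assay system: tolC-deleted E. coli BW25113. Medium: kanamycin-containing LB broth (50 µg/mL). Dosing: 10 µM final, single dose. Timing: bacterial growth with compound for 20 h at 37 °C. Detection: A615 absorbance measurement. Read-out basis: growth inhibition in percent.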
DUSP1 inh – blocks human MKP-1 phosphatase activity; inhibition, %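 (compounds tested at a single concentration somewhere between 10 and 100 µM)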; 65,000 compounds, 0.15% hits; AID 374; recombinant MKP-1, OMFP hydrolysis fluorescence; P28562;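 active = inhibition above about 50%, limit read from the data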
HePTP inh – human HePTP phosphatase inhibition; 110,000 compounds, 0.64% hits; recombinant HePTP phosphatase activity, OD absorbance; AID 521; P35236; inhibition, % at 20 µM; in the data active = inhibition above about 50%
Target sequence (P35236 whole entry, looked up): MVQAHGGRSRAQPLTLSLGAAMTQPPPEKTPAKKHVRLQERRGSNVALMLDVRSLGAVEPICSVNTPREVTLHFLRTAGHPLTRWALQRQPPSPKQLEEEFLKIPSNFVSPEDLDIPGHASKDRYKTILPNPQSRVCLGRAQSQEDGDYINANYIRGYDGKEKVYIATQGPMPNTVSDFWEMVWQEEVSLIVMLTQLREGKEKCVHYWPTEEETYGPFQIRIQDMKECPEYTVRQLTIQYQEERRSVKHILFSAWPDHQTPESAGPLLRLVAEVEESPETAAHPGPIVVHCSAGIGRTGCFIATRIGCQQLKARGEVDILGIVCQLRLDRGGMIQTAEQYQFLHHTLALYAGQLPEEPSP
Ecoli WT expand – blocks growth of wild type E. coli BW25113. OD600 absorbance. 98,000 compounds, 0.15% hits. growth inhibition, % at 100 µM;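 active = growth inhibition above about 50% at one test dose, limit read from the data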;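 note: growth measured after 20 h incubation at 37 °C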
Cdc25B inh – human M-phase inducer phosphatase 2 inhibition | P30305 | recombinant Cdc25B, OMFP fluorescence Ex485/Em525 | inhibition, %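 (compounds tested at 10 µM final in the well)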 | 65,000 compounds, 0.1% hits; in the data active = inhibition above about 50%
MMP-13 inhibitor – inhibitors of human MMP13; 65,000 compounds, 0.07% hits; MMP-13 fTHP FRET cleavage, Mca fluorescence; inhibition, % at 4 µM; P45452;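 active = inhibition above the mean of compound-free control plate wells plus 3 SD, cut at about 14% in these data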
A number is an active result. The full list was thinned out, with hits kept by preference.

Screening Cc1csc(SCC(=O)Nc2nc(-c3ccccc3)cs2)n1 returned Ecoli tolC 91, DUSP1 inh inactive, HePTP inh inactive, Ecoli WT expand inactive, Cdc25B inh inactive and MMP-13 inhibitor inactive.
`CCOC(=O)C1CCCN(c2ncnc3c2cnn3-c2ccc(Cl)cc2)C1` (centres undefined) gave Ecoli tolC 73.1, DUSP1 inh inactive, HePTP inh inactive, Ecoli WT expand inactive, Cdc25B inh inactive and MMP-13 inhibitor inactive.
Screening CCOc1cc(N2CCOCC2)c(OCC)cc1N returned HePTP inh 68.
NC(=O)CN1C(=O)/C(=C2\SC(=S)N(Cc3ccccc3)C2=O)c2ccccc21 was read as HePTP inh inactive.
For CCOC(=O)C(C)Oc1cc2oc(=O)cc(-c3ccccc3)c2cc1CC (centres undefined) the results were HePTP inh inactive.
For COCCN(CCOC)S(=O)(=O)c1ccc(C(=O)Nc2nnc(C)o2)cc1 the results were Ecoli tolC inactive, DUSP1 inh inactive, HePTP inh inactive, Ecoli WT expand inactive, Cdc25B inh inactive and MMP-13 inhibitor inactive.
CC1=NN(c2ccccc2)C(=O)C1C=C1C(=O)NC(=O)NC1=O (centres undefined) was read as HePTP inh inactive.
Screening COc1ccccc1-c1nnc(SC/C(O)=C(\C#N)c2nc3ccccc3[nH]2)n1C1CCCCC1 returned Ecoli tolC 71, DUSP1 inh inactive, HePTP inh inactive, Cdc25B inh inactive and MMP-13 inhibitor inactive.
Screening CC1=NN(c2ccccc2)C(=O)C1C=C1C(=O)NC(=S)NC1=O (centres undefined) returned HePTP inh 54.
Screening C/C(=N\N=C1\NC(=O)C(CC(=O)Nc2ccc(Cl)c(Cl)c2)S1)c1ccco1 (centres undefined) returned HePTP inh inactive.
`O=C(CCCN1C(=O)c2ccccc2C1=O)N1CCc2ccccc2C1` gave Ecoli WT expand inactive.
Screening OCCN(CCO)c1nc(N2CCCCC2)c2nc(N(CCO)CCO)nc(N3CCCCC3)c2n1 returned Ecoli tolC 100.0, DUSP1 inh inactive, HePTP inh inactive, Cdc25B inh inactive and MMP-13 inhibitor inactive.
`Cc1c(C(c2cc([N+](=O)[O-])cc([N+](=O)[O-])c2O)c2c(C)n(C)n(-c3ccccc3)c2=O)c(=O)n(-c2ccccc2)n1C` gave HePTP inh inactive.
Screening O=C(CSc1nc2c(cnn2-c2ccccc2)c(=O)[nH]1)c1ccc(Cl)cc1 returned Ecoli tolC inactive, DUSP1 inh 56.3, HePTP inh inactive, Cdc25B inh inactive and MMP-13 inhibitor inactive.
Screening O=C(NCCN1CCOCC1)c1cc(-c2ccc(Br)cc2)nc2ccccc12 returned HePTP inh 103.9.
`CC(C)(C)OC(=O)N1CCC[C@H]1c1nnc(SCc2ccccc2Cl)o1` gave Ecoli tolC inactive, DUSP1 inh inactive, HePTP inh inactive, Ecoli WT expand inactive, Cdc25B inh inactive and MMP-13 inhibitor inactive.
For O=C(NCCCn1ccnc1)C(O)(c1ccccc1)c1ccccc1 the results were HePTP inh 56.
Screening CCCCn1c(SC(C)C(=O)c2ccc(OC)cc2)nc2cc(S(N)(=O)=O)ccc21 (centres undefined) returned Ecoli WT expand inactive.
For Cc1ccc(CN2CCN(/N=C/C=C\c3ccco3)CC2)cc1 the results were HePTP inh 102.8.
For O=C1CSC(=S)N1Cc1cccnc1 the results were Ecoli tolC inactive, DUSP1 inh inactive, HePTP inh inactive, Ecoli WT expand 65, Cdc25B inh inactive and MMP-13 inhibitor inactive.
C=CCN1C(=O)/C(=C/c2ccc(O)c(OC)c2)S/C1=N\S(=O)(=O)c1ccc([N+](=O)[O-])cc1 was read as HePTP inh inactive.
Screening N#Cc1c(-c2ccco2)cc(-c2ccc(F)cc2)nc1N returned Ecoli tolC inactive, DUSP1 inh inactive, HePTP inh inactive, Ecoli WT expand inactive, Cdc25B inh inactive and MMP-13 inhibitor inactive.
For CCNc1ccc2noc3c2c1C(=O)c1ccccc1-3 the results were HePTP inh inactive.
`COc1cc(C(=O)O/N=C(/c2ccncc2)c2ccc([N+](=O)[O-])cc2)cc(OC)c1OC` gave HePTP inh inactive.
Nc1nc(Nc2cccc(F)c2)nc2ccccc12 was read as Ecoli tolC inactive, DUSP1 inh inactive, HePTP inh inactive, Ecoli WT expand 63.0, Cdc25B inh inactive and MMP-13 inhibitor inactive.
Screening Cc1cc(C)n(S(=O)(=O)c2ccc3c(c2)C(=O)c2cc(S(=O)(=O)n4nc(C)cc4C)ccc2-3)n1 returned HePTP inh inactive.
